Data on 13 compounds can be found in ChEMBL document CHEMBL3286091, “Novel N-linked aminopiperidine-based gyrase inhibitors with improved hERG and in vivo efficacy against Mycobacterium tuberculosis” (J Med Chem, 2014).

≈ marks a conversion by molar mass, not a printed value. Calls of active or inactive are those of the source. The calls are words filed in the database; no cut-off is given here.

The nature of series [1]: Apparent permeability from basolateral to apical side in human Caco2 cells. The series is classed as ADME, cell-based. The settings on record: Caco-2. For orientation: Caco-2 cells form a polarised layer with tight junctions and transporters.
Series [2] deals with Voltage-gated inwardly rectifying potassium channel KCNH2 (Homo sapiens, UniProt Q12809). Briefly: Inhibition of human ERG by patch clamp electrophysiological analysis.
Chain of Voltage-gated inwardly rectifying potassium channel KCNH2 (Q12809 whole entry): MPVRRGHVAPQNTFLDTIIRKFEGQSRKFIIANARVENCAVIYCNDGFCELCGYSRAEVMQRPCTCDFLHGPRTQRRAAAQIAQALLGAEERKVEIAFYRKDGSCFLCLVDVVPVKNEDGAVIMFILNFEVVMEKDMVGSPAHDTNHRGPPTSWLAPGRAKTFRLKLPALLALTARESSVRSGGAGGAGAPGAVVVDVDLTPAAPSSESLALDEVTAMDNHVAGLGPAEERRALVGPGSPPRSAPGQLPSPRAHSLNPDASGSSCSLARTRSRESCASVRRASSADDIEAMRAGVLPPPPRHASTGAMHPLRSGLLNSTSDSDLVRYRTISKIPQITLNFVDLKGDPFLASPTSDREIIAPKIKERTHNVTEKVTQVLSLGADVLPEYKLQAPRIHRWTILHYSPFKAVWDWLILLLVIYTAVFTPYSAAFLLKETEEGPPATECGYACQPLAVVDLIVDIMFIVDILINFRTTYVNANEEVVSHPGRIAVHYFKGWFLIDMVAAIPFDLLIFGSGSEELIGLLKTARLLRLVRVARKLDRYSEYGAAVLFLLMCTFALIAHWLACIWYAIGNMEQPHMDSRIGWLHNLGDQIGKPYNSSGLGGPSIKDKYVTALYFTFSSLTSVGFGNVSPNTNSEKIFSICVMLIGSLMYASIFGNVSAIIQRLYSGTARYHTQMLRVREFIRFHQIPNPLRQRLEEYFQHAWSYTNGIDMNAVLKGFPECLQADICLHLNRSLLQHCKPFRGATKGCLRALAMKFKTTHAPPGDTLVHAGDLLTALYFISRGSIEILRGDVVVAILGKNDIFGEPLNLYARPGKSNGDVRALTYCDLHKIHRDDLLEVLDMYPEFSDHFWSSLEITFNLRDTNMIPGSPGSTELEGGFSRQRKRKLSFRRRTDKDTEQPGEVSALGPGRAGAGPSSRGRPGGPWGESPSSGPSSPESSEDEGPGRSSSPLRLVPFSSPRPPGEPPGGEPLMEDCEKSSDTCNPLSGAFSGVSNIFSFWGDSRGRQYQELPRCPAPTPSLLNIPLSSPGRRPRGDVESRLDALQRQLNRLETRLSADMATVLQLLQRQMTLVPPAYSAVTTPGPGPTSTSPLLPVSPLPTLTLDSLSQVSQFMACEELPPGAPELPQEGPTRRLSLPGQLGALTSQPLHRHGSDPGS
Series [3] is described as follows: Apparent permeability from apical to basolateral side in human Caco2 cells. In kind it is ADME, cell-based. As to conditions: Caco-2.
Series [4] is described as follows: Octanol-sodium phosphate buffer partition coefficient, log D of the compound at 10 mM at pH 7.4 by shake-flask method. In kind it is physicochemical.
Series [5] concerns Mycobacterium tuberculosis. Briefly: Antimycobacterial activity against wild-type Mycobacterium tuberculosis H37Rv ATCC 27294 after 16 to 18 days by BACTEC 7H12B microdilution method. The series is classed as functional. In general terms: Broth dilution looks for growth in wells or tubes with falling amounts of substance.
Series [6] in a line: Oral bioavailability in rat at 40 mg/kg by LC-MS/MS analysis. The series is classed as ADME, organism-based. As to conditions: in vivo. The gist of the method:
(§1)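 Rats were dosed with the 5% dextrose (pH 4−5) formulation, 5 mg/kg iv and 40 mg/kg po. Plasma was precipitated with acetonitrile and analysed by LC−MS/MS with a carbamazepine internal standard. Parameters were derived by noncompartmental analysis.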

The nature of series [7]: Clearance in rat at 40 mg/kg, po and 5 mg/kg, iv by LC-MS/MS analysis. In kind it is ADME, organism-based. As to conditions: in vivo. The gist of the method: as §1
Series [8] concerns the target DNA gyrase subunit A/DNA gyrase subunit B (Mycobacterium tuberculosis (strain ATCC 25618 / H37Rv), UniProt P9WG45+P9WG47). Briefly: Inhibition of Mycobacterium tuberculosis H37Rv DNA gyrase holoenzyme-mediated supercoiling of pBR322 DNA after 90 mins by agarose gel electrophoresis.
Series [9] deals with DNA gyrase subunit B (Mycobacterium smegmatis, UniProt P0C559). Briefly: Inhibition of Mycobacterium smegmatis DNA gyrase-B ATPase activity. Further details: species or system Mycolicibacterium smegmatis.
Chain of DNA gyrase subunit B (P0C559 whole entry): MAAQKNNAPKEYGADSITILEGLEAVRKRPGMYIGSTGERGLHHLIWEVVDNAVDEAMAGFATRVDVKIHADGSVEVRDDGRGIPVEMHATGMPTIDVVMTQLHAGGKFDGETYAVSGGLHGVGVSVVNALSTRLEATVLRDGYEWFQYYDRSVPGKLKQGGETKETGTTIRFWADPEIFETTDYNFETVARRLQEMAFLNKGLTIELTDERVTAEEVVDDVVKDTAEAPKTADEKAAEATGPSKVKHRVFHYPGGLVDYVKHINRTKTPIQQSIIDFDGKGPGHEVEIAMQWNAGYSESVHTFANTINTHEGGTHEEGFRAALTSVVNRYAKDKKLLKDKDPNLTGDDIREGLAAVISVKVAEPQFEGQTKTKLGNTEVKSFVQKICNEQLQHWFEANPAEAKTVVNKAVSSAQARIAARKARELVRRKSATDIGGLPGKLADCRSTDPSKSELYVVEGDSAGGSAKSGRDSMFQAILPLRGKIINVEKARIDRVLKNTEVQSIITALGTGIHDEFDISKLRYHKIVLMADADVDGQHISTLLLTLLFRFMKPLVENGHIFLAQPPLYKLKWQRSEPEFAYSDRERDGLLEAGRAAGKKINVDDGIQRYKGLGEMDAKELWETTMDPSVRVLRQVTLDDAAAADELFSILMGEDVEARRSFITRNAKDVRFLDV
Series [10] in a line: Fraction unbound in aminobenzotriazole-pretreated BALB/c mouse plasma infected with Mycobacterium tuberculosis by LC-MS/MS analysis. In kind it is ADME, cell-free.
The test system of series [11] is Mus musculus. Briefly: fT>MIC in BALB/c mouse infected with Mycobacterium tuberculosis at 20 mg/kg, po. Summed up:
(§2)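 PK was measured in infected, ABT-pretreated mice during efficacy dosing (oral, 5% dextrose pH 4−5) on day 18 or 19. Saphenous blood was taken at 5, 15 and 30 min and 1, 2, 4 and 6 h. Plasma was precipitated with acetonitrile and analysed by LC−MS/MS. AUC came from noncompartmental analysis; free AUC/MIC and %free T>MIC used the unbound fraction and MIC.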

For series [12], the system named is Mycobacterium tuberculosis. Briefly: Antimycobacterial activity against Mycobacterium tuberculosis infected in aminobenzotriazole-pretreated BALB/c mouse chronic tuberculosis model assessed as reduction in log10CFU at 40 to 80 mg/kg, po bid for 8 weeks. In kind it is functional, organism-based. Summed up: (§3)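 Aerosol-infected BALB/c mice in BSL3, three per group. Treatment began 3 days (acute) or 4 weeks (chronic) after infection. ABT 100 mg/kg po in water was given 2 h before oral gavage of compound in 5% dextrose (pH 4−5 with acetic acid), 10 mL/kg, twice daily at 8 h intervals. Courses were 20 days (7 days/week) or 8 weeks (6 days/week). Lung homogenates were plated on 7H11 for cfu.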

The subject of series [13] is Mycobacterium tuberculosis. Briefly: Antimycobacterial activity against Mycobacterium tuberculosis infected in aminobenzotriazole-pretreated BALB/c mouse chronic tuberculosis model assessed as reduction in log10CFU at 40 to 80 mg/kg, po bid for 20 days. In kind it is functional. The settings on record: dose mg/kg 40-80. Summed up:
as §3

Series [14] can be described thus: Ratio of fAUC in aminobenzotriazole-pretreated Mycobacterium tuberculosis infected BALB/c mouse at 20 mg/kg, po to MIC for wild-type Mycobacterium tuberculosis H37Rv ATCC 27294. The gist of the method: as §2
Series [15] has as its system Mycobacterium tuberculosis. Briefly: Bactericidal activity against Mycobacterium tuberculosis infected in human THP1 cells at 1 ug/ml for 7 days. The series is classed as functional, THP-1. The gist of the method:
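Adherent THP-1 macrophages infected with Mtb were exposed to compound at 1 μg/mL for 7 days at 37 °C. Kill was expressed as log reduction versus the untreated control.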

Chain of DNA gyrase subunit A/DNA gyrase subunit B (P9WG45 whole entry): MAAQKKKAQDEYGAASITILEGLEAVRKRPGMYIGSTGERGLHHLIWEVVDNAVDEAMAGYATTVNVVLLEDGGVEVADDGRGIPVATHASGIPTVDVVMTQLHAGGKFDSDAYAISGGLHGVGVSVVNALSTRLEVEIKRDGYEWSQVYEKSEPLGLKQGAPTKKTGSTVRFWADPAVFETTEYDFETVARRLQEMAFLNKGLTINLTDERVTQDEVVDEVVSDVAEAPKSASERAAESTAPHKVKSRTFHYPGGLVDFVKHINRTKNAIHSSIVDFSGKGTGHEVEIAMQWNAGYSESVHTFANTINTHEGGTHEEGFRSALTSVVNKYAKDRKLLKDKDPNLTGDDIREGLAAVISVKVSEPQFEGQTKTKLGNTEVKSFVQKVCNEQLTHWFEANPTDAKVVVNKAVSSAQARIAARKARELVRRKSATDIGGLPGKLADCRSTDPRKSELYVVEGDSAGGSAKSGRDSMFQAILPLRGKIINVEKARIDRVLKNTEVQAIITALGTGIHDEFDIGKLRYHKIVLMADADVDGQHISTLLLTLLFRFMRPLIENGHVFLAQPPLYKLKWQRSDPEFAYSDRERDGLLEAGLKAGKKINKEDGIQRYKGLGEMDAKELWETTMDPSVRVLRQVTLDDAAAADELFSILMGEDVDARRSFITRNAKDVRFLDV
Chain of DNA gyrase subunit A/DNA gyrase subunit B (P9WG47 whole entry): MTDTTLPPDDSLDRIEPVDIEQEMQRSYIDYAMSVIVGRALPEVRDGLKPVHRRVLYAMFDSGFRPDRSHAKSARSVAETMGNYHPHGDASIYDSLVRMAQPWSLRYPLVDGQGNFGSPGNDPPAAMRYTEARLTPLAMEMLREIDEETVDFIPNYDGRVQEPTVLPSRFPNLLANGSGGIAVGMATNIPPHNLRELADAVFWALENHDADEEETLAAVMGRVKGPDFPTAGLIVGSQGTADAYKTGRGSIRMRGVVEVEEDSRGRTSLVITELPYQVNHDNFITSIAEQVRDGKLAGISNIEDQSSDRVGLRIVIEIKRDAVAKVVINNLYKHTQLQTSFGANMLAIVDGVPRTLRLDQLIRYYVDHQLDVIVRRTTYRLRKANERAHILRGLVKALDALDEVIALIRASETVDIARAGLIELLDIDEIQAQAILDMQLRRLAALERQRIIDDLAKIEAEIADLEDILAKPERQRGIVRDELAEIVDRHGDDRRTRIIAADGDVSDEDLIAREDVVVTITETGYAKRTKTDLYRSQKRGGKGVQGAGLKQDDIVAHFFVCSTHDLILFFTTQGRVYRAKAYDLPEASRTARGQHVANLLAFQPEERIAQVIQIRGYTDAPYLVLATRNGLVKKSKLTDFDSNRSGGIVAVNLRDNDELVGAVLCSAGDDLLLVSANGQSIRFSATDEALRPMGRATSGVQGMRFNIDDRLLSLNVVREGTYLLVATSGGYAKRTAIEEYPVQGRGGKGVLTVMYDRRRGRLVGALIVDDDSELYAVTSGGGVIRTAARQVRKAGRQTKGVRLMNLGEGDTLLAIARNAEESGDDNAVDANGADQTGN

The Papp B→A is how fast a substance crosses the layer from the basolateral side. What is called IC50 is the point on the concentration scale where inhibition reaches its midpoint. Lower therefore signals greater potency in that assay. As usually defined, the Papp A→B is how fast a substance crosses the layer from the apical side. As a reminder, the logD is the decadic logarithm of the distribution of all forms, ionised or not, between an organic phase and buffer at a given pH. Higher therefore signals higher lipophilicity. A word on the MIC: it is the lowest concentration found to suppress growth. Regarding `COc1cnc2ccc(=O)n(CCN3CCC(NCc4cnc(OC)c(C#N)c4)CC3)c2c1`, the Papp B→A in [1] was 9 ×10⁻⁶ cm/s. Further, in series [2], the IC50 came out at 12 µM. Also, in series [3], the Papp A→B worked out at 13 ×10⁻⁶ cm/s. Also, the logD at 10000 µM in [4] amounted to 1.2. This compound also registered an MIC in [5] of 0.06 µg/mL (≈ 0.134 µM).
In series [5], `NNC(=O)c1ccncc1` [ISONIAZID] displayed an MIC of 0.06 µg/mL (≈ 0.438 µM).
The bioavailability is dose-corrected exposure relative to a reference, in per cent. For `Cc1ncc(CN[C@@H]2CCN(CCn3c(=O)ccc4ncc(F)cc43)C[C@@H]2F)cc1C#N`, the Papp B→A in [1] stood at 15.4 ×10⁻⁶ cm/s. Also, the bioavailability in series [6] was > 100%. The Papp A→B in series [3] was 17.7 ×10⁻⁶ cm/s. The compound further yielded a logD at 10000 µM in [4] of 0.92. The clearance in series [7] was 30 mL/min/kg. This compound had an MIC in [5] of 0.25 µg/mL (≈ 0.57 µM).
In the case of `COc1cc(C#N)c2ccc(=O)n(CCN3CCC(NCc4cnc(C)c(C#N)c4)CC3)c2c1`, the Papp B→A in series [1] is 4.7 ×10⁻⁶ cm/s. This compound came in with a bioavailability in series [6] of 59%. Besides, the IC50 in [2] came out at 2.5 µM; in series [8], 0.065 µM. In addition, in series [3], the Papp A→B was 10 ×10⁻⁶ cm/s. The compound also registered a logD at 10000 µM in [4] of 1.86. The compound also registered a clearance in [7] of 10 mL/min/kg. Moreover, the MIC in [5] worked out at 0.01 µg/mL (≈ 0.0219 µM).
For orientation: fraction unbound means free concentration divided by total concentration. As for `Cc1ncc(CNC2CCN(CCn3c(=O)ccc4ccc(C#N)cc43)CC2)cc1C#N`, the Papp B→A in series [1] came out at 7.4 ×10⁻⁶ cm/s. Moreover, the figures for the IC50 in series [9], in series [2] and in series [8] were > 100 µM, 26 µM and 0.25 µM, respectively. For the same compound, in series [6], the bioavailability is > 100%. Besides, in series [10], the fraction unbound is 0.43. The Papp A→B in series [3] was 13.6 ×10⁻⁶ cm/s. Also, in series [11], the “fT>MIC” value was 58%. In [4], this compound registered a logD at 10000 µM of 1.3. The clearance in [7] turned out to be 41 mL/min/kg. In series [5], inhibition of growth (MIC) required 0.06 µg/mL (≈ 0.141 µM). In series [12], the result was Active. Also, the log10cfu in series [13] was 0.5. Also, in series [14], the fAUC/MIC is 159.
The compound `O=C(O)c1cn(C2CC2)c2cc(N3CCNCC3)c(F)cc2c1=O` [CIPROFLOXACIN] had an MIC in series [5] of 0.25 µg/mL (≈ 0.754 µM).
Consider `COc1cnc2ccc(=O)n(CCN3CCC(NC(=O)c4cnc(C)c(C#N)c4)CC3)c2c1`, for which the Papp B→A in series [1] was determined as 13 ×10⁻⁶ cm/s. This compound returned a 50% inhibitory concentration (IC50) in series [2] of 74 µM. Moreover, the Papp A→B in series [3] worked out at 4.2 ×10⁻⁶ cm/s. Further, in series [4], the logD at 10000 µM is 1.4. For the same compound, in series [5], the MIC turned out to be 0.13 µg/mL (≈ 0.291 µM).
Take `COc1cnc2ccc(=O)n(CCN3CC[C@@H](NCc4ccc5c(n4)NC(=O)CO5)[C@@H](OC)C3)c2c1`: the IC50 in series [2] is > 100 µM. The same compound yielded a logD at 10000 µM in [4] of 0.4. The same compound came in with an MIC in series [5] of 0.13 µg/mL (≈ 0.263 µM).
In the case of `COc1ccc2c(ccc(=O)n2CCN2CCC(NCc3cnc(C)c(C#N)c3)CC2)n1`, the midpoint of inhibition in series [2], the IC50, lay at 10 µM. Besides, in [5], the MIC is 4 µg/mL (≈ 9.25 µM).
`Cc1ncc(CN[C@@H]2CCN(CCn3c(=O)ccc4ccc(C#N)cc43)C[C@@H]2F)cc1C#N`: in series [1], the Papp B→A was determined as 13 ×10⁻⁶ cm/s. Also, the Papp A→B in series [3] worked out at 14.5 ×10⁻⁶ cm/s. The same compound showed a logD at 10000 µM in series [4] of 1.29. In series [5], this compound displayed an MIC of 0.25 µg/mL (≈ 0.562 µM).
Regarding `Cc1ncc(CNC2CCN(CCn3c(=O)ccc4c3ccc(=O)n4C)CC2)cc1C#N`, half-maximal inhibition in [2] (IC50) was put at 33 µM. Also, the logD at 10000 µM in [4] was -0.6. The MIC in [5] was > 32 µg/mL.
On to `COc1c(N2C[C@@H]3CCCN[C@@H]3C2)c(F)cc2c(=O)c(C(=O)O)cn(C3CC3)c12` [MOXIFLOXACIN], for which the LCK in series [15] was determined as 2.3. This compound registered an MIC in series [5] of 0.06 µg/mL (≈ 0.149 µM).
`Cc1nc(CNC2CCN(CCn3c(=O)ccc4ccc(C#N)cc43)CC2)ccc1C#N`: the Papp B→A in series [1] turned out to be 9.1 ×10⁻⁶ cm/s. The IC50 was > 100 µM in series [9], 5.3 µM in [2] and > 100 µM in series [8]. For the same compound, in series [3], the Papp A→B stood at 17.1 ×10⁻⁶ cm/s. Also, the logD at 10000 µM in [4] came out at 1.1. In series [5], the MIC was > 16 µg/mL.
